High-throughput results deposited in PubChem BioAssay by several laboratories.
EBNA-1 inh = blocks EBNA-1 binding to DNA. inhibition, % at 14.8 µM. AID 1950. actives 0.34% (n = 300,000). EBNA-1 DNA binding, fluorescence polarization; in the data active means inhibition above about 28%
GRIN3A LBD mod = modulators (binders) of human NR3A ligand-binding domain; NR3A LBD differential scanning fluorimetry, Tm shift; 0% = protein alone, 100% = glycine-bound protein; Tm shift relative to glycine control, % at 25 µM; actives 2.5% (n = 340,000); AID 1259313;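 active means melting temperature shift of at least 10% of the positive control shift, at one fixed dose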
FGF22 binding = binders of recombinant human FGF22 by thermal shift; AID 651658; activity (Tm shift, normalised), % at 9.99 µM; SYPRO orange fluorescence; percent of sucrose octasulfate shift, DMSO zero; Q9HCT0; actives 1.5% (n = 340,000);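 active means mean Tm shift, scaled 0 neutral to 100 positive control, at about 1.3% or above, every replicate too, limit read from the data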
Target sequence (Q9HCT0 whole entry, looked up): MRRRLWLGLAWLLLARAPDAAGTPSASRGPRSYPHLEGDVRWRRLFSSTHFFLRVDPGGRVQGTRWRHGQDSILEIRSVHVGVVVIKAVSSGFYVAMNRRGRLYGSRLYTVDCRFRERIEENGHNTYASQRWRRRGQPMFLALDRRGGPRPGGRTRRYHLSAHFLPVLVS
ZTA counter = ZTA (EBV) inhibition in EBNA-1 counter-screen; ZTA-DNA binding, fluorescence polarization; inhibition, % at 11 µM; actives 0.15% (n = 320,000); AID 2234; in the data active means inhibition above about 33%
Target sequence (P03206 whole entry, looked up): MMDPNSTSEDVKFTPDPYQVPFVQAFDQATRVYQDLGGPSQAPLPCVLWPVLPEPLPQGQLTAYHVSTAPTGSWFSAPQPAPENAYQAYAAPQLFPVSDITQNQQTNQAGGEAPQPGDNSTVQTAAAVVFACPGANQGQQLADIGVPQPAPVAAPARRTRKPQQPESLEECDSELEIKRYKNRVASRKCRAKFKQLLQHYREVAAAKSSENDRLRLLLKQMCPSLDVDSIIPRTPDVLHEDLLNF
DNA FID counter = displaces DNA intercalator in HCV helicase counter-screen. AID 1845. actives 0.17% (n = 290,000). inhibition, % at 7.9 µM. DNA fluorescent intercalator displacement, fluorescence; in the data active means inhibition above about 37%;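 further: 0% = vehicle and 100% = reference compound; higher means more ethidium bromide displaced from hairpin DNA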
HCV NS3 hel inh = HCV NS3 helicase inhibition | NS3 helicase DNA unwinding, Cy5 molecular beacon fluorescence | inhibition, % at 10.9 µM | actives 0.56% (n = 290,000) | AID 1800;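 active means inhibition above the mean of all tested compounds plus 3 SD, set per campaign, cut at about 35% in these data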;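 further: 0% = DMSO wells and 100% = thioflavine S control wells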
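System: HCV NS3 helicase fragment; control set: DMSO and thioflavine S; technique: Cy5 fluorescence at 0 and 60 min, beacon hairpin quenching; reagent: beacon DNA duplex substrate plus ATP; replicates: singlicate; schedule: 1 h reaction at 25 °C, ATP-initiated; medium: MOPS buffer pH 6.5 with MgCl2, DTT, Tween20, BSA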
* marks the source's active call; other numbers are inactive results; . = not tested or not shown. Compounds with a hit are over-represented: about 3.6% of the library has one in this group of screens.

SMILES	EBNA-1 inh	GRIN3A LBD mod	FGF22 binding	ZTA counter	DNA FID counter	HCV NS3 hel inh
O=C(Nc1nc2ccccc2s1)c1cccc(N2C(=O)CCC2=O)c1	8	4	0	9	-10	-5
Cc1ccc(S(=O)(=O)N(C)C[C@@H]2OCCCC[C@H](C)Oc3ccc(NC(=O)Nc4cccc5ccccc45)cc3C(=O)N([C@@H](C)CO)C[C@H]2C)cc1	.	.	0	.	.	.
C[C@H]1CN([C@@H](C)CO)C(=O)c2cc(NC(=O)NC3CCCCC3)ccc2O[C@H]1CN(C)Cc1ccccc1	.	.	-1	.	.	.
Cc1cc(C)c(OCC(=O)OCCNC(=O)c2cccnc2)c(C)c1	7	2	.	-19	-9	1
CSc1nsc(SCC(=O)Nc2ccc(O)c(C(=O)O)c2)n1	-10	0	0	-5	-7	-6
C[C@H]1[C@@H](c2ccccc2)Oc2ccc(Cl)cc2S(=O)(=O)N1Cc1ccc(F)cc1F	.	15*	0	.	.	.
CSC1=NSC2=NC(=O)/C(=C\c3cccs3)C(=N)N12	7	-16	.	5	-2	30
CC(NC(=O)c1ccc(CS(C)(=O)=O)cc1)c1ccc(-c2ccccc2)cc1 (stereo not given)	8	2	0	12	-19	-2
CCOc1ccc(NC(=O)C2=C(C)NC(=S)NC2c2ccc(O)c(OC)c2)cc1 (stereo not given)	2	13*	0	-1	1	25
Cc1ccc(S(=O)(=O)Nc2ccc3c(c2)C(=O)N([C@H](C)CO)C[C@H](C)[C@@H](CN(C)Cc2ccccc2)OCCCC[C@@H](C)O3)cc1	.	.	0	.	.	.
COc1ccc(S(=O)(=O)N2CCCCN3[C@H](CO)[C@H](c4ccc(-c5cccnc5)cc4)[C@H]3C2)cc1	.	.	0	.	.	.
CCOc1ccc(N(C)S(=O)(=O)c2ccc(C)c(C(=O)OCC(=O)c3c[nH]c4ccccc34)c2)cc1	13	31*	1	-10	2	13
O=C(NCc1ccncc1)c1ccc(Cl)c(S(=O)(=O)N2CCOCC2)c1	1	321*	.	15	-3	-3
O=[N+]([O-])c1ccc(NC(=S)NCCc2ccc(Cl)cc2)cc1	1	31*	.	-2	17	-9
CN1C(=O)c2cc(NC(=O)c3cnccn3)ccc2OC[C@H]2O[C@@H](CC(=O)NC3CCC3)CC[C@@H]21	.	.	0	.	.	.
Cc1ccc(S(=O)(=O)N2CCC(C(=O)Nc3ccc4c(c3)OCO4)CC2)cc1	2	3	.	-12	-7	1
COc1cc(C(=O)NC2CCCCC2)ccc1OCc1ccc(Cl)cc1Cl	-13	1	43*	-3	-2	-2
Cc1ccc(SCc2c(C(=O)N/N=C/c3ccc4c(c3)OCO4)nnn2-c2nonc2N)cc1	8	31*	0	8	-20	10
O=S(=O)(Nc1ccc(O)c(Sc2nc3ccccc3s2)c1)c1ccc(Cl)cc1	6	16*	.	-3	-10	-9
Cc1ccc(NC(=O)CN2C(=O)S/C(=C\c3cccn3-c3cccc(C(=O)O)c3)C2=O)cc1C	8	-4	0	9	-10	-2
CCCCCCCCCCCCCCCC[n+]1ccc(/C=N/O)cc1	-8	25*	0	3	18	-54
COc1ccc(-c2nn(-c3ccccc3)cc2/C=N/Nc2cccc(C(=O)O)c2)cc1	.	-5	-1	.	-31	4
C#CCOCCOCCOCCNc1nc(N2CCN(C(=O)CCCCCCCCCCNC(=O)[C@H](CCCN=C(N)N)n3cc(C[C@@H](C)CC)nn3)CC2)nc(N2CCN(C(=O)CCCCCCCCCCNC(=O)[C@@H]([C@H](C)CC)n3cc(CCCCCN)nn3)CC2)n1	1	.	.	161*	.	.
CCOC(=O)c1sc(N2C(=O)C(O)=C(C(=O)c3ccco3)C2c2cccc(Cl)c2)nc1C (stereo not given)	10	.	1	16	-42	2
Cc1nn(-c2ccccc2)c(N)c1-c1ccccc1	-1	1	0	-9	-10	-3
SMILES	EBNA-1 inh	GRIN3A LBD mod	FGF22 binding	ZTA counter	DNA FID counter	HCV NS3 hel inh
C[C@@H]1CN([C@@H](C)CO)S(=O)(=O)c2ccc(C3=CCCCC3)cc2O[C@@H]1CN(C)C(=O)C1CCOCC1	.	.	0	.	.	.
Cc1noc(C)c1NC(=O)N(C)C[C@H]1Oc2ccc(NC(=O)Nc3cccc4ccccc34)cc2C(=O)N([C@@H](C)CO)C[C@@H]1C	.	.	0	.	.	.
COc1cccc(/C=C(/C(=O)OCC(=O)NC2CCCCCCC2)c2ccccc2)c1	1	1	0	-7	-13	-4
Nc1nonc1-n1nnc(C(=O)N/N=C/c2ccco2)c1CSc1ccccc1	-3	27*	0	4	-25	11
N#Cc1cc(-c2ccc(Cl)cc2)cnc1Sc1ccc(F)cc1	9	13*	.	12	0	3
O=C(NCCCCCNC(=O)c1ccccn1)c1ccccn1	-13	-1	0	-12	-6	-2
CCOc1ccc(-c2c(C(=O)N/N=C/c3ccc(OC(C)C)cc3)nnn2-c2nonc2N)cc1	13	11*	.	6	-9	13
CCOc1ccccc1N1CCN(C(=S)Nc2ccc(S(=O)(=O)Nc3ncccn3)cc2)CC1	8	10*	0	2	-55	5
CC(C)NC(=O)N(C)C[C@@H]1Oc2ccc(NC(=O)Cc3ccccc3)cc2C(=O)N([C@@H](C)CO)C[C@@H]1C	.	.	0	.	.	.
COc1ccc(C(=O)NCCc2c[nH]c3ccccc23)cc1[N+](=O)[O-]	1	25*	0	3	5	2
CCCC#Cc1ccc2c(c1)O[C@@H](CN(C)C(=O)c1cnccn1)[C@@H](C)CN([C@@H](C)CO)S2(=O)=O	.	.	0	.	.	.
C[C@H]1CCCCO[C@@H](CN(C)CC2CCCCC2)[C@@H](C)CN([C@@H](C)CO)C(=O)c2cc(NC(=O)Nc3ccc4c(c3)OCO4)ccc2O1	.	.	1.7*	.	.	.
O=C(Nc1ccc(F)cc1)N1CCCCN2[C@H](C1)[C@H](c1ccc(-c3ccccc3F)cc1)[C@@H]2CO	.	.	-1	.	.	.
Cc1ccc(C2CC(=O)Oc3cc(C)c(Br)c(C)c32)cc1 (stereo not given)	.	18*	0	.	.	.
O=C(N/N=C/c1ccc(COc2ccc(Br)cc2)o1)c1ccc2c(c1)OCO2	.	4	0	.	-11	4
Cc1cccc(N2CCc3c2nc2ccc(Br)cc2c3N)c1	-6	37*	0	-15	-1	-9
CC(=O)Nc1ccc(S(=O)(=O)Nc2nc3ccccc3nc2Nc2ccccc2)cc1	0	10*	1	-32	-22	2
CC1CC(C)CN(C(=O)COC(=O)CCC(=O)c2cccs2)C1 (stereo not given)	.	-1	44*	.	.	.
Cc1ccccc1CSCC(=O)NCCSc1ccccn1	13	1	44*	20	-28	-2
COc1ccc(-c2c[n+]3c(n2-c2c(C)n(C)n(-c4ccccc4)c2=O)CCCCC3)cc1	10	-5	43*	1	0	1
CCOC(=O)c1c(C)[nH]c(C(=O)COC(=O)COc2ccc(OC)cc2)c1C	17	1	44*	-26	-2	0
Cn1c(-c2ccccn2)[n+](C)c2ccccc21	-7	0	43*	-5	-8	-5
Cc1cc(C)c(S(=O)(=O)/N=C2\C=C(NS(=O)(=O)c3ccccc3)C(=O)c3ccccc32)c(C)c1	-2	-4	0	-2	14	24
